≈ marks a conversion by molar mass, not a printed value. Calls of active or inactive are those of the source. No cut-off for these calls is given here.
Columns and labels:
ScN2a [1] = assay: Cytotoxicity against ScN2a cells; format: functional; conditions: Mus musculus, read-out: LD50 (the source's name)
How it was run: (§1)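 Scrapie-infected mouse neuroblastoma ScN2a cells, seeded at about 40 000 cells/well, were exposed to compound for 5 days at 37 °C; concentrations up to 25 µM, final DMSO ≤0.25%. Viability was read first with calcein-AM (ex/em 492/525 nm). The same wells were then lysed, Benzonase-treated, digested with proteinase K (1 h, 37 °C), PTA-precipitated and assayed for PrP 27-30 by direct ELISA (D18 antibody, AP/pNPP). Triplicate, three independent experiments.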

ScN2a [2] = assay: Reduction of PrPSC accumulation in ScN2a cells; format: functional, cell-based; conditions: Mus musculus; how it was run: as §1
[3] = Solubility in phosphate buffer at pH 6.5 at 500 uM; format: physicochemical
ScN2a [4] = assay: Reduction of PrPSC accumulation in ScN2a cells upto 25 uM; format: functional, cell-based; conditions: Mus musculus; how it was run: as §1
Adenosine receptor A1 = biological target: T1, Adenosine receptor A1 (Homo sapiens, UniProt P30542); assay: Inhibitory constant aganist human adenosine A1 receptor
T1 sequence (P30542 whole entry): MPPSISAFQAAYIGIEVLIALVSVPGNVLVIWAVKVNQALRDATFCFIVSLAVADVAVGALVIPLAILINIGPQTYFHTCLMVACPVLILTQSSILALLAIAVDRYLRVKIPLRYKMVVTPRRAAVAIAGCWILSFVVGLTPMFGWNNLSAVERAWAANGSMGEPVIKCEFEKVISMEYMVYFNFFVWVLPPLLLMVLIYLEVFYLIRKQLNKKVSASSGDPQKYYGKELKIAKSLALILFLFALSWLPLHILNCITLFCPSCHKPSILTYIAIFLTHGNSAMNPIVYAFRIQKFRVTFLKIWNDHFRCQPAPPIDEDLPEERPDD

[5] = biological target: T2, Adenosine receptor A3 (Homo sapiens) (UniProt P0DMS8); assay: Inhibition of human adenosine A3 receptor ar 5 uM realtive to IB-MECA
T2 sequence (whole entry): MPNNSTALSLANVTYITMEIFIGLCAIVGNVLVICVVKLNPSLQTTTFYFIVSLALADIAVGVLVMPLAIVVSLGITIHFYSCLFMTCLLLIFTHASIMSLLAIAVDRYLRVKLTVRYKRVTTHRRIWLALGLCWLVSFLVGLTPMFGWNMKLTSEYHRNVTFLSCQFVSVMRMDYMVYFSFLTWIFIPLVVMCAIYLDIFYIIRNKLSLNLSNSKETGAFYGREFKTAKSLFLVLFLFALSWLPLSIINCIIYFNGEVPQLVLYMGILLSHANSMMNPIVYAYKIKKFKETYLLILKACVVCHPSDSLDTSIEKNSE
How it was run: (§2)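 Human adenosine receptor subtypes hA1, hA2a and hA3 were tested with compound at 5 µM. Inhibition is expressed relative to a selective reference also used at 5 µM, taken as 100%: DPCPX for hA1, NECA for hA2a, IB-MECA for hA3.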

[6] = biological target: Adenosine receptor A2a (Homo sapiens) (UniProt P29274); assay: Inhibition of human adenosine A2a receptor at 5 uM relative to NECA; how it was run: as §2
[7] = biological target: T3, Adenosine receptor A1 (Homo sapiens) (UniProt P30542); assay: Inhibition of human adenosine A1 receptor at 5 uM relative to DPCPX; how it was run: as §2
T3 sequence (whole entry): T1 sequence (P30542 whole entry)

Adenosine receptor A2a (Homo sapiens), sequence (P29274 whole entry): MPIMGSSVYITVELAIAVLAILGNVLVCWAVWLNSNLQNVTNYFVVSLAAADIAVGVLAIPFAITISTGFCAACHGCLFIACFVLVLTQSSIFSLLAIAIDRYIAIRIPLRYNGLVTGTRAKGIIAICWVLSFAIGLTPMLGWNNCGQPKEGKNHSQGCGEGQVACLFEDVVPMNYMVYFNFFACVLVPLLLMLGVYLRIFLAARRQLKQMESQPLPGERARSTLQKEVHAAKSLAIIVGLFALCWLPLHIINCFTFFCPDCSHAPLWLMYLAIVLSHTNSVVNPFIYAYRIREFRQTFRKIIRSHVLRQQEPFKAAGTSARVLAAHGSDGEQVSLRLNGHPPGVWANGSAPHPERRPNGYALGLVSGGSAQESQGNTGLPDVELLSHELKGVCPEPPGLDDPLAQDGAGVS

| Structure (SMILES) | CC50 (ScN2a [1]) [µM] | EC50 (ScN2a [2]) [µM] | solubility at 500 µM [3] [µM] | further results |
| --- | --- | --- | --- | --- |
| CC(C)N(CCSc1nc(N)c(C#N)c(-c2ccco2)c1C#N)C(C)C | > 25 | 13.4 |  |  |
| CN(C)CCCN1c2ccccc2Sc2ccc(Cl)cc21 [CHLORPROMAZINE] |  |  | > 400 |  |
| CCN(CC)CCSc1nc(N)c(C#N)c(-c2cccc(Cl)c2)c1C#N | > 25 | 5.3 |  |  |
| N#Cc1c(N)nc(SCCN2CCOCC2)c(C#N)c1-c1ccco1 | > 25 |  |  | Activity (ScN2a [4]): inactive |
| CCN(CC)CCSc1nc(N)c(C#N)c(-c2ccc(Cl)c(Cl)c2)c1C#N | > 25 | 7.2 | 200 (≈ 84.1 µg/mL) |  |
| CCCCN(CCCC)CCSc1nc(N)c(C#N)c(-c2ccco2)c1C#N | > 25 |  |  | Activity (ScN2a [4]): inactive |
| N#Cc1c(N)nc(Sc2ccccc2N)c(C#N)c1-c1ccco1 | > 80 | 80 |  |  |
| N#Cc1c(N)nc(SCc2ncc[nH]2)c(C#N)c1-c1ccccc1 |  | > 25 |  |  |
| CCN(CC)CCSc1nc(N)c(C#N)c(-c2ccco2)c1C#N | > 25 | 8.8 | > 400 |  |
| N#Cc1c(N)nc(SCc2ccccc2)c(C#N)c1-c1cccs1 | > 25 |  |  | Activity (ScN2a [4]): inactive |
| CN(C)CCSc1nc(N)c(C#N)c(-c2ccco2)c1C#N | > 25 | 13.9 |  |  |
| CN(CCSc1nc(N)c(C#N)c(-c2ccco2)c1C#N)Cc1ccccc1 | > 25 |  |  | Activity (ScN2a [4]): inactive |
| N#Cc1c(N)nc2sc(C(=O)c3ccccc3[N+](=O)[O-])c(N)c2c1-c1ccco1 | > 25 | 10.9 |  |  |
| CN(C)CCCSc1nc(N)c(C#N)c(-c2ccco2)c1C#N | > 25 | 10.2 | > 400 |  |
| N#Cc1c(N)nc(SCCCN)c(C#N)c1-c1ccco1 | > 25 |  |  | Activity (ScN2a [4]): inactive |
| CCN(CC)CCSc1nc(N)c(C#N)c(-c2ccccc2Cl)c1C#N | > 25 | 5.5 | > 400 | Ki (Adenosine receptor A1): 0.59 µM; inhibition [5]: 77%; inhibition [6]: 62%; inhibition [7]: 95% |
| N#Cc1c(N)nc(SCCN2CCCC2)c(C#N)c1-c1ccco1 | > 25 | 10.6 | 200 (≈ 67.9 µg/mL) |  |
| CCN(CC)CCSc1nc(N)c(C#N)c(-c2ccc(Cl)cc2)c1C#N | > 25 | 7.5 | 200 (≈ 77.2 µg/mL) |  |
| N#Cc1c(N)nc(SCCN2CCCCC2)c(C#N)c1-c1ccco1 | > 25 | 8.1 | > 400 |  |
| N#Cc1c(N)nc(SCC(N)=O)c(C#N)c1-c1ccco1 | > 25 |  |  | Activity (ScN2a [4]): inactive |
| CCN(CC)CCSc1nc(N)c(C#N)c(-c2ccc(Br)cc2)c1C#N | > 25 | 6.1 | 200 (≈ 86.1 µg/mL) |  |
| CCN(CC)CCSc1nc(N)c(C#N)c(-c2cccc(Br)c2)c1C#N | > 25 | 4.3 |  |  |
| COc1ccc(-c2c(C#N)c(N)nc(SCc3ncc[nH]3)c2C#N)cc1 |  | > 25 |  |  |
| CN(Cc1cnc2nc(N)nc(N)c2n1)c1ccc(C(=O)N[C@@H](CCC(=O)O)C(=O)O)cc1 [METHOTREXATE] |  |  | > 400 |  |
| CCN(CC)CCCC(C)Nc1c2ccc(Cl)cc2nc2ccc(OC)cc12 (stereo not drawn) [QUINACRINE] | 7.8 | 0.8 |  |  |
| CNC(=O)[C@H]1O[C@@H](n2cnc3c(NCc4cccc(I)c4)ncnc32)[C@H](O)[C@@H]1O [IB-MECA] |  | > 25 |  |  |
| N#Cc1c(N)nc(SCCCN2CCCCC2)c(C#N)c1-c1ccco1 | > 25 | 6 | > 400 |  |
| CCCn1c(=O)c2[nH]c(C3CCCC3)nc2n(CCC)c1=O [1,3-DIPROPYL-8-CYCLOPENTYLXANTHINE [DPCPX]] |  | > 25 |  |  |
| CCN(CC)CCSc1nc(N)c(C#N)c(-c2cc(Cl)cc(Cl)c2)c1C#N | > 25 | 2.2 |  |  |
| CCN(CC)CCSc1nc(N)c(C#N)c(-c2cccc(Cl)c2Cl)c1C#N | > 25 | 4.5 | 200 (≈ 84.1 µg/mL) |  |

Source: ChEMBL document CHEMBL1139220, “Structure-activity relationship study of prion inhibition by 2-aminopyridine-3,5-dicarbonitrile-based compounds: parallel synthesis, bioactivity, and in vitro pharmacokinetics” (J Med Chem, 2007)
